ChEMBL document CHEMBL1148431, “Structure-activity relationships of novel potent MurF inhibitors” (Bioorg Med Chem Lett, 2004)

target: T1, UDP-N-acetylmuramoylalanine-D-glutamyl-lysine-D-alanyl-D-alanine ligase (Streptococcus pneumoniae R6, UniProt Q8DNV6); test: Antibacterial activity against UDP-MurNAc-pentapeptide synthetase from Streptococcus pneumoniae.
T1 sequence (Q8DNV6 whole entry): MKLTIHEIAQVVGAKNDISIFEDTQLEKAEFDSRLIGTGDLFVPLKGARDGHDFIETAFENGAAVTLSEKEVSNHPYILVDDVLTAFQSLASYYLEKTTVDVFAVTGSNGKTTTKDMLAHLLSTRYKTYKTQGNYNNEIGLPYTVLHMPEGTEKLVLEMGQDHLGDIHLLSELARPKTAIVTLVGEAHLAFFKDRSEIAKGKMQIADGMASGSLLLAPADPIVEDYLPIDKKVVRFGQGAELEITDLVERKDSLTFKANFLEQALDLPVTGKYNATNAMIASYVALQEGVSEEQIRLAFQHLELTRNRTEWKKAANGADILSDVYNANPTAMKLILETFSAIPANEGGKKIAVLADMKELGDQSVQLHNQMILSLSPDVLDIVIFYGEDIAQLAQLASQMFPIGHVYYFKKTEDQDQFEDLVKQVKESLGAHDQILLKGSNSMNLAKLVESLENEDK
In short: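 Activity was read as radiolabeled free phosphate released. IC50 was read graphically from four-point concentration plots spanning it. Each point is the mean of at least two determinations, and each IC50 the mean of at least two independent plots.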

`CCN(CC)S(=O)(=O)c1ccc(Cl)c(C(=O)Nc2sc3c(c2CN)CCC3)c1` and `CCN(CC)S(=O)(=O)c1ccc(Cl)c(C(=O)Nc2sc3c(c2CNC(C)=O)CCC3)c1` cannot be ordered by IC50: greater than 100 µM for the first, greater than 100 µM for the second.

First: N#Cc1c(NC(=O)c2cc(S(=O)(=O)N3CCOCC3)ccc2Cl)sc2c1CCCC2
Second: N#Cc1c(NC(=O)c2cc(S(=O)(=O)N3CCOCC3)ccc2Cl)sc2c1CCCCC2
The IC50 of the first is 2.5-fold lower: 1.7 µM for the first, 4.2 µM for the second. The first is the more potent here.

Compared with `CCN(CC)S(=O)(=O)c1ccc(Cl)c(CNc2sc3c(c2C#N)CCC3)c1`, `CCN(CC)S(=O)(=O)c1ccc(Cl)c(C(=O)Nc2sc3c(c2C#N)CCC3)c1` is lower in IC50: greater than 100 µM for the first, 8 µM for the second.

First: N#Cc1c(NC(=O)c2cc(S(=O)(=O)N3CCOCC3)ccc2Cl)sc2c1CCC2
Second: N#Cc1c(NC(=O)c2cc(S(=O)(=O)N3CCOCC3)ccc2Br)sc2c1CCC2
The IC50 of the first is 2.1-fold higher: 9 µM for the first, 4.2 µM for the second. The second is the more potent here.

Compared with `N#Cc1c(NC(=O)c2cc(S(=O)(=O)N3CCOCC3)c(Cl)cc2Cl)sc2c1CCCC2`, `N#Cc1c(NC(=O)c2cc(S(=O)(=O)N3CCOCC3)c(Cl)cc2Cl)sc2c1CCC2` is 3.3-fold lower in IC50: 1 µM for the first, 0.3 µM for the second.

First: CN(C)CCCNS(=O)(=O)c1ccc(Cl)c(C(=O)Nc2sc3c(c2C#N)CCC3)c1
Second: CNS(=O)(=O)c1ccc(Cl)c(C(=O)Nc2sc3c(c2C#N)CCC3)c1
The IC50 of the first is higher: greater than 100 µM for the first, 15 µM for the second.

Compared with `CCOC(=O)c1c(NC(=O)c2cc(S(=O)(=O)N(CC)CC)ccc2Cl)sc2c1CCC2`, `CCN(CC)S(=O)(=O)c1ccc(Cl)c(C(=O)Nc2sc3c(c2C(N)=O)CCC3)c1` is lower in IC50: greater than 100 µM for the first, 66 µM for the second.

First: N#Cc1c(NC(=O)c2cc(S(=O)(=O)N3CCOCC3)c(F)cc2Cl)sc2c1CCC2
Second: CNc1cc(Cl)c(C(=O)Nc2sc3c(c2C#N)CCC3)cc1S(=O)(=O)N1CCOCC1
The IC50 of the first is 9.7-fold lower: 6.4 µM for the first, 62 µM for the second.

First: N#Cc1c(NC(=O)c2cc(S(=O)(=O)N3CCOCC3)c(Cl)cc2Cl)sc2c1CCC(c1ccccc1)C2 (centres undefined)
Second: N#Cc1c(NC(=O)c2cc(S(=O)(=O)N3CCOCC3)c(Cl)cc2Cl)sc2c1CCC(c1ccc(O)cc1)C2 (centres undefined)
The IC50 of the first is 3.2-fold higher: 0.07 µM for the first, 0.022 µM for the second.

`N#Cc1c(NC(=O)c2cc(S(=O)(=O)N3CCOCC3)c(NCCCO)cc2Cl)sc2c1CCC2` and `CN(C)CCCNc1cc(Cl)c(C(=O)Nc2sc3c(c2C#N)CCC3)cc1S(=O)(=O)N1CCOCC1` cannot be ordered by IC50: greater than 100 µM for the first, greater than 100 µM for the second.

Compared with `N#Cc1c(NC(=O)c2cc(S(=O)(=O)Nc3ccccc3)ccc2Cl)sc2c1CCC2`, `CCN(CC)S(=O)(=O)c1ccc(Cl)c(C(=O)Nc2sc3c(c2C#N)CCCC3)c1` is 19-fold lower in IC50: 26 µM for the first, 1.4 µM for the second.

Compared with `CN(C)CCCNc1ccc(S(=O)(=O)N2CCOCC2)cc1C(=O)Nc1sc2c(c1C#N)CCC2`, `CN(C)c1ccc(S(=O)(=O)N2CCOCC2)cc1C(=O)Nc1sc2c(c1C#N)CCC2` is higher in IC50: 74 µM for the first, greater than 100 µM for the second. The first is the more potent here.

Going from `CCN(CC)S(=O)(=O)c1ccc(Cl)c(C(=O)Nc2sc3c(c2C#N)CCCCC3)c1` to `CCN(CC)S(=O)(=O)c1ccc(Cl)c(C(=O)N(C)c2sc3c(c2C#N)CCC3)c1`, the IC50 rises from 3.4 µM to greater than 100 µM. The first is the more potent here.

`CC(COc1ccc(S(=O)(=O)N2CCOCC2)cc1C(=O)Nc1sc2c(c1C#N)CCC2)c1ccccc1` (centres undefined) and `CCOc1ccc(S(=O)(=O)N2CCOCC2)cc1C(=O)Nc1sc2c(c1C#N)CCC2` cannot be ordered by IC50: greater than 100 µM for the first, greater than 100 µM for the second.

First: CCOC(=O)C1CCc2c(sc(NC(=O)c3cc(S(=O)(=O)N(CC)CC)ccc3Cl)c2C#N)C1 (centres undefined)
Second: CCN(CC)S(=O)(=O)c1ccc(Cl)c(C(=O)Nc2sc3c(c2C#N)CCC(c2ccc(O)cc2)C3)c1 (centres undefined)
The IC50 of the first is 110-fold higher: 6 µM for the first, 0.054 µM for the second.

Going from `CCN(CC)S(=O)(=O)c1cc(C(=O)Nc2sc3c(c2C#N)CCC3)c(Cl)cc1Cl` to `CCN(CC)S(=O)(=O)c1cc(C(=O)Nc2sc3c(c2C#N)CCC(c2ccc(O)cc2)C3)c(Cl)cc1Cl` (centres undefined), the IC50 falls from 5.2 µM to 0.067 µM (78-fold). The second is the more potent here.

`CCN(CC)S(=O)(=O)c1ccc(Cl)c(C(C)Nc2sc3c(c2C#N)CCC3)c1` (centres undefined) and `N#Cc1c(NC(=O)c2cccc(S(=O)(=O)N3CCOCC3)c2)sc2c1CCC2` cannot be ordered by IC50: greater than 100 µM for the first, greater than 100 µM for the second.
